Data as given in ChEMBL document CHEMBL1641413, “Identification of 3-sulfonylindazole derivatives as potent and selective 5-HT(6) antagonists” (Bioorg Med Chem, 2011).
Activity calls are given as the source filed them. No cut-off for these calls is given here.

What was measured:
[1] = target: T1, 5-hydroxytryptamine receptor 6 (Homo sapiens, UniProt P50406); experiment: Displacement of [3H]-LSD from cloned human 5-HT6 receptor expressed in human HeLa cells; assay type: cell-based
Summary of the method: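 Radioligand displacement of [³H]-LSD from cloned human 5-HT6 receptors stably expressed in HeLa cells; compounds tested as HCl salts; Ki values determined in triplicate.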

[2] = target: T1, 5-hydroxytryptamine receptor 6; experiment: Antagonist activity at cloned human 5-HT6 receptor expressed in human HeLa cells assessed as inhibition of 5HT-induced cyclic AMP formation; assay type: functional, cell-based
[3] = % bound in plasma; assay type: ADME, cell-free; conditions: read-out: PPB
[4] = target: T2, 5-hydroxytryptamine receptor 1A (Homo sapiens, UniProt P08908); experiment: Binding affinity to 5-HT1A receptor
T2 sequence (P08908 whole entry): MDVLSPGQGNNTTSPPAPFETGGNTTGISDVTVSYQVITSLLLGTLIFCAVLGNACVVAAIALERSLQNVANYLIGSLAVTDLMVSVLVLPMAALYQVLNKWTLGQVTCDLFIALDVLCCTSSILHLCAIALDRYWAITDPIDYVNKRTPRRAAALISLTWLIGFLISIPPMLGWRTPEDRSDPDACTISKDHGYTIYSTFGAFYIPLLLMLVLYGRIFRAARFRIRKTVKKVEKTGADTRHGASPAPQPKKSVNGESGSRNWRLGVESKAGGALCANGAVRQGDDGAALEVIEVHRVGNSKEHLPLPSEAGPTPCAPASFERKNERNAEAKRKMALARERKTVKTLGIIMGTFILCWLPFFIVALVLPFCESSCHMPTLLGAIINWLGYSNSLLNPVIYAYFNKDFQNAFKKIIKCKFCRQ

[5] = target: 5-hydroxytryptamine receptor 1B (Homo sapiens, UniProt P28222); experiment: Binding affinity to 5-HT1B receptor
[6] = target: 5-hydroxytryptamine receptor 1D (Homo sapiens, UniProt P28221); experiment: Binding affinity to 5-HT1D receptor
[7] = target: T3, 5-hydroxytryptamine receptor 2B (Homo sapiens, UniProt P41595); experiment: Binding affinity to 5-HT2B receptor
[8] = target: T4, 5-hydroxytryptamine receptor 2C (Homo sapiens, UniProt P28335); experiment: Binding affinity to 5-HT2C receptor
T4 sequence (P28335 whole entry): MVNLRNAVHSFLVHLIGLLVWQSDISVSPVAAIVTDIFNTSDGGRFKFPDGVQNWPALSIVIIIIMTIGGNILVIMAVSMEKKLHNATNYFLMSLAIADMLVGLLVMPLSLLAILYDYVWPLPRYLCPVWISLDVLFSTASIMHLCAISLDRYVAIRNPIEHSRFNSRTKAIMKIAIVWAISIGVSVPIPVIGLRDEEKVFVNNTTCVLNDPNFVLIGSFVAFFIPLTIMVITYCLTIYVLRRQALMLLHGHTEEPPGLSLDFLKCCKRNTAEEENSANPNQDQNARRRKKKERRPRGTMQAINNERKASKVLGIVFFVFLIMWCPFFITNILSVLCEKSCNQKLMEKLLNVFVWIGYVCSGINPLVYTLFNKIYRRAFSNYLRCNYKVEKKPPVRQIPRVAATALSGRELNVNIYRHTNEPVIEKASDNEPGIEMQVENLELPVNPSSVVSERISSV

[9] = target: 5-hydroxytryptamine receptor 7 (Homo sapiens, UniProt P34969); experiment: Binding affinity to 5-HT7 receptor
[10] = target: T5, Alpha-2A adrenergic receptor (Homo sapiens, UniProt P08913); experiment: Binding affinity to adrenergic alpha2A receptor
T5 sequence (P08913 whole entry): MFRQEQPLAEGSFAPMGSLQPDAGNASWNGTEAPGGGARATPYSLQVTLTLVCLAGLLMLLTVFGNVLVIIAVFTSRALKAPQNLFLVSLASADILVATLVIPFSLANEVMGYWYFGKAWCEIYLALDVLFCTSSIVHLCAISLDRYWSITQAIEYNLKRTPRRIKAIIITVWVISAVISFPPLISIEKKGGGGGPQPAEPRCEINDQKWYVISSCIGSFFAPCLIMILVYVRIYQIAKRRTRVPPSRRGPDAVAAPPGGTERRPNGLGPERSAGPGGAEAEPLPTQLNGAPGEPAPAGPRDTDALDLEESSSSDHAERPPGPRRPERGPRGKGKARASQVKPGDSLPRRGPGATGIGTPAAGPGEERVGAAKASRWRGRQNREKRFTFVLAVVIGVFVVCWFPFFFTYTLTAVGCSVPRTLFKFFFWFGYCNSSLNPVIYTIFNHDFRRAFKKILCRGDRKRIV

D(2) dopamine receptor = D(2) dopamine receptor (Homo sapiens, UniProt P14416); experiment: Binding affinity to dopamine D2 receptor
[11] = target: T3, 5-hydroxytryptamine receptor 2B; experiment: Agonist activity at 5-HT2B receptor at 0.1 nM to 10 uM by FLIPR assay; assay type: functional
[12] = Solubility of the compound in water; assay type: physicochemical
[13] = Half life in rat microsomes; assay type: ADME, Microsome
[14] = Half life in human microsomes; assay type: ADME, Microsome
[15] = Binding affinity to P-glycoprotein

5-hydroxytryptamine receptor 1D, sequence (P28221 whole entry): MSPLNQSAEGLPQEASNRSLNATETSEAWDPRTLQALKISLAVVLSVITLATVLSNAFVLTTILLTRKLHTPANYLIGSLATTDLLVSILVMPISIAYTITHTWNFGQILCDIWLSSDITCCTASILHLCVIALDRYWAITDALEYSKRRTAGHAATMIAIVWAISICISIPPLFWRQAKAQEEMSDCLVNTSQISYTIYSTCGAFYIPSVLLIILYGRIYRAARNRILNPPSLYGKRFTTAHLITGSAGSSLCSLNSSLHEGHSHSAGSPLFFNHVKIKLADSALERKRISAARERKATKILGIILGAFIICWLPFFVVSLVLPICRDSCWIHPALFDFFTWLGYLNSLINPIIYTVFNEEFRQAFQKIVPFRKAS
D(2) dopamine receptor, sequence (P14416 whole entry): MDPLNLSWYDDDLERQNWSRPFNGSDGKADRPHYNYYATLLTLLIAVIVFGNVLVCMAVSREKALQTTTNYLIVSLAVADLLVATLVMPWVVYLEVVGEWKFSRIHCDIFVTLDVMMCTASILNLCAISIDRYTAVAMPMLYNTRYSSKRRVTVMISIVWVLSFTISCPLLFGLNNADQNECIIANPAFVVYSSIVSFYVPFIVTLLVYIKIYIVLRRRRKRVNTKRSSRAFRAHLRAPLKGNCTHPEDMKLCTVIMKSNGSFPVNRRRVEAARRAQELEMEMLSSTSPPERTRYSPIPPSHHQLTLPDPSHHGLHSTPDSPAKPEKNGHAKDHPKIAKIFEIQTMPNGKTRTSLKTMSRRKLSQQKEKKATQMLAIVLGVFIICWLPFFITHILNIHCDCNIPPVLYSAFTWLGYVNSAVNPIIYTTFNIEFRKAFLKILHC
T3 sequence (P41595 whole entry): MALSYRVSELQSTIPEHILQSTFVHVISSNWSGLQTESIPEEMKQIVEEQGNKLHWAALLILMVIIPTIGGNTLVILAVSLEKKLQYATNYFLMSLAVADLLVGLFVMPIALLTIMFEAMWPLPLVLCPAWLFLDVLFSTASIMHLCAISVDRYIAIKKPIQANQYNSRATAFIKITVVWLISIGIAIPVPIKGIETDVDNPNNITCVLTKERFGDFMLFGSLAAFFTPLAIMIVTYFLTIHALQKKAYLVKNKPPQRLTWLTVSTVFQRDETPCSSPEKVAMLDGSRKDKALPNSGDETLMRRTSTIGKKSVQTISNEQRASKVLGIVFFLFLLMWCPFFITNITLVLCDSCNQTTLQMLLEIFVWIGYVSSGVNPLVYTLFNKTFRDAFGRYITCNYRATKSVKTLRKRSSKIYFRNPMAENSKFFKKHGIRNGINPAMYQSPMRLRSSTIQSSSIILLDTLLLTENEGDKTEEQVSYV
5-hydroxytryptamine receptor 7, sequence (P34969 whole entry): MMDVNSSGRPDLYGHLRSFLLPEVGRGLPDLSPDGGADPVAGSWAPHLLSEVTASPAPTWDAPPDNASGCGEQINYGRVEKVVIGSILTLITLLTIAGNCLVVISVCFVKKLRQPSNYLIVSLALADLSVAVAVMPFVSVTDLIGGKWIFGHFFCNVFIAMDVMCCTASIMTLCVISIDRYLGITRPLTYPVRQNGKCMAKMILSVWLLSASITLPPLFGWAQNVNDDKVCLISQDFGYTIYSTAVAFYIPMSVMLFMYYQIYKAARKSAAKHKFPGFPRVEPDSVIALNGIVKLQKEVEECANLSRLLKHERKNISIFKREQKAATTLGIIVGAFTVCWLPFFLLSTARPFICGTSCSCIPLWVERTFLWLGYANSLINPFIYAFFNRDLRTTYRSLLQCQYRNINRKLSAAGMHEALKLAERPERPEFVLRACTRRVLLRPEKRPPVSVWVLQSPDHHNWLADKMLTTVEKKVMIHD
5-hydroxytryptamine receptor 1B, sequence (P28222 whole entry): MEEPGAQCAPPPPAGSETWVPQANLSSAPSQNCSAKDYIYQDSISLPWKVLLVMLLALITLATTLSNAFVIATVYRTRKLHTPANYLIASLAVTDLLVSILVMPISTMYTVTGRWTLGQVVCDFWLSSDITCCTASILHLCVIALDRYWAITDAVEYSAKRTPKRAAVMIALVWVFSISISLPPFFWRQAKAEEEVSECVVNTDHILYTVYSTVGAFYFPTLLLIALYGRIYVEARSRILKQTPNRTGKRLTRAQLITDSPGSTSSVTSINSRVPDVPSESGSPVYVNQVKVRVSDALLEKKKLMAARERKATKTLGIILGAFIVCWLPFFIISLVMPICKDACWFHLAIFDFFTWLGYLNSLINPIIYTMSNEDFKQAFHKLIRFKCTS
T1 sequence (P50406 whole entry): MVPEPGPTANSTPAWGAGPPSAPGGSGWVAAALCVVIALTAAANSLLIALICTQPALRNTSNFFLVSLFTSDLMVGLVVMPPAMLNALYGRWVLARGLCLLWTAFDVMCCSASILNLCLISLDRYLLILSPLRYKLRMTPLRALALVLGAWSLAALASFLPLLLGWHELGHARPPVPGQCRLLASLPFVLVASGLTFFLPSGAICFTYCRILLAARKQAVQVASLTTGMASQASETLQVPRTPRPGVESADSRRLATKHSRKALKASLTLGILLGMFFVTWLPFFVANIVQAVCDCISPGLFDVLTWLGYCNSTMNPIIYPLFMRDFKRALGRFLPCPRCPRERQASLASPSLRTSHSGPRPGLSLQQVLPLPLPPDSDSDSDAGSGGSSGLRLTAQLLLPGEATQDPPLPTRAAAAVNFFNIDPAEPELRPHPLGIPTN

| Compound | Ki [1] | IC50 [2] | fraction unbound [3] | other results |
| --- | --- | --- | --- | --- |
| O=S(=O)(c1ccc(F)cc1)c1n[nH]c2ccc(NC3CCNCC3)cc12 | 6.3 nM | 118 nM | > 0.2 | – |
| O=S(=O)(c1cccc(F)c1)c1n[nH]c2ccc(NC3CCNCC3)cc12 | 6.7 nM | 94 nM | > 0.2 | – |
| O=S(=O)(c1ccc(C(F)(F)F)cc1)c1n[nH]c2ccc(NC3CCNCC3)cc12 | 1.5 nM | 27 nM | > 0.2 | – |
| CN(C)CCC(=O)Nc1cccc2c(S(=O)(=O)c3cccc4ccccc34)n[nH]c12 | 4.8 nM | 137 nM | > 0.2 | – |
| CC(N)CNc1ccc2[nH]nc(S(=O)(=O)c3cccc4ccccc34)c2c1 (stereo unspecified) | 1.4 nM | 30 nM | > 0.2 | – |
| COc1ccc(S(=O)(=O)c2n[nH]c3ccc(NC4CCNCC4)cc23)cc1 | 9.8 nM | 126 nM | > 0.2 | – |
| O=C(NCCN1CCCCC1)c1ccc2[nH]nc(S(=O)(=O)c3cccc4ccccc34)c2c1 | 107 nM | – | > 0.2 | – |
| CN(C)CCC(=O)Nc1ccc2c(S(=O)(=O)c3cccc4ccccc34)n[nH]c2c1 | 44 nM | – | > 0.2 | – |
| CC(C)[C@H](N)CNc1ccc2[nH]nc(S(=O)(=O)c3cccc4ccccc34)c2c1 | – | – | > 0.2 | – |
| O=S(=O)(c1cccc2ccccc12)c1n[nH]c2ccc(CN3CCNCC3)cc12 | 0.24 nM | 19 nM | > 0.2 | – |
| NCCC(=O)Nc1ccc2c(S(=O)(=O)c3cccc4ccccc34)n[nH]c2c1 | 24 nM | 456 nM | > 0.2 | – |
| O=S(=O)(c1cccc2ccccc12)c1n[nH]c2ccc(NC3CCCNC3)cc12 (stereo unspecified) | 1.7 nM | 95 nM | > 0.2 | – |
| NCCC(=O)Nc1cccc2c(S(=O)(=O)c3cccc4ccccc34)n[nH]c12 | 3.4 nM | – | > 0.2 | – |
| NCCNCc1ccc2[nH]nc(S(=O)(=O)c3cccc4ccccc34)c2c1 | 12 nM | 156 nM | > 0.2 | – |
| O=C(Nc1ccc2c(S(=O)(=O)c3cccc4ccccc34)n[nH]c2c1)C1CCNCC1 | 31 nM | – | > 0.2 | – |
| O=S(=O)(c1cccc2ccccc12)c1n[nH]c2ccc(NCC3CCNCC3)cc12 | 3.5 nM | 174 nM | > 0.2 | – |
| O=S(=O)(c1cccc2ccccc12)c1n[nH]c2cc(NC3CCNCC3)ccc12 | 53 nM | – | > 0.2 | – |
| Cl.O=S(=O)(c1ccc2ccccc2c1)c1n[nH]c2ccc(NC3CCNCC3)cc12 | 0.6 nM | 16 nM | > 0.2 | Ki [4]: 4350 nM; Ki [5]: > 5000 nM; Ki [6]: > 5000 nM; Ki [7]: 675 nM; Ki [8]: > 5000 nM; Ki [9]: > 5000 nM; Ki [10]: > 5000 nM; Ki (D(2) dopamine receptor): > 5000 nM; Activity [11]: inactive; solubility [12]: > 100 µg/mL; half-life [13]: > 30 min; half-life [14]: > 30 min; Activity [15]: inactive |
| O=C(CCN1CCCCC1)Nc1cccc2c(S(=O)(=O)c3cccc4ccccc34)n[nH]c12 | 24 nM | – | > 0.2 | – |
| O=S(=O)(c1cccc2ccccc12)c1n[nH]c2cccc(NC3CCCNC3)c12 (stereo unspecified) | 4.2 nM | 88 nM | > 0.2 | – |
| Cc1cccc(S(=O)(=O)c2n[nH]c3ccc(NC4CCNCC4)cc23)c1 | 0.8 nM | 19 nM | > 0.2 | – |

| Compound | Ki [1] | IC50 [2] | fraction unbound [3] | other results |
| --- | --- | --- | --- | --- |
| Cl.O=S(=O)(c1cccc(Cl)c1)c1n[nH]c2ccc(NC3CCNCC3)cc12 | 1 nM | 12 nM | > 0.2 | Ki [4]: 455 nM; Ki [5]: 1660 nM; Ki [6]: 410 nM; Ki [7]: 155 nM; Ki [8]: 2430 nM; Ki [9]: 3220 nM; Ki [10]: > 5000 nM; Ki (D(2) dopamine receptor): > 5000 nM; Activity [11]: inactive; solubility [12]: > 100 µg/mL; half-life [13]: > 30 min; half-life [14]: > 30 min; Activity [15]: inactive |
| O=S(=O)(c1ccc(Cl)cc1)c1n[nH]c2ccc(NC3CCNCC3)cc12 | 2.3 nM | 44 nM | > 0.2 | – |
| O=S(=O)(c1cccc2ccccc12)c1n[nH]c2c(NC3CCCNC3)cccc12 (stereo unspecified) | 66 nM | – | > 0.2 | – |
| CCN(CC)CCC(=O)Nc1ccc2c(S(=O)(=O)c3cccc4ccccc34)n[nH]c2c1 | 65 nM | – | > 0.2 | – |
| O=S(=O)(c1cccc2ccccc12)c1n[nH]c2cccc(NCC3CCNCC3)c12 | 9.5 nM | 21 nM | > 0.2 | – |
| O=S(=O)(c1cccc2ccccc12)c1n[nH]c2c(NCC3CCNCC3)cccc12 | 17 nM | 87 nM | > 0.2 | – |
| CC(C)c1ccc(S(=O)(=O)c2n[nH]c3ccc(NC4CCNCC4)cc23)cc1.Cl | 1 nM | 14 nM | > 0.2 | Ki [4]: 859 nM; Ki [5]: 2730 nM; Ki [6]: 1500 nM; Ki [7]: 1760 nM; Ki [8]: 1770 nM; Ki [9]: > 5000 nM; Ki [10]: > 5000 nM; Ki (D(2) dopamine receptor): > 5000 nM; Activity [11]: inactive; solubility [12]: > 100 µg/mL; half-life [13]: > 30 min; half-life [14]: > 30 min; Activity [15]: inactive |
| NCCNc1ccc2[nH]nc(S(=O)(=O)c3cccc4ccccc34)c2c1 | 6.7 nM | 13 nM | > 0.2 | – |
| CN(C)CCN(C)Cc1ccc2[nH]nc(S(=O)(=O)c3cccc4ccccc34)c2c1 | 14 nM | 91 nM | > 0.2 | – |
| O=C(Nc1cccc2c(S(=O)(=O)c3cccc4ccccc34)n[nH]c12)C1CCNCC1 | 28 nM | – | > 0.2 | – |
| O=S(=O)(c1cccc2ccccc12)c1n[nH]c2cc(NCC3CCNCC3)ccc12 | 44 nM | – | > 0.2 | – |
| NCCNc1cccc2c(S(=O)(=O)c3cccc4ccccc34)n[nH]c12 | 17 nM | 93 nM | > 0.2 | – |
| O=S(=O)(c1ccccc1)c1n[nH]c2ccc(NC3CCNCC3)cc12 | 3.1 nM | 125 nM | > 0.2 | – |
| O=C(Nc1cccc2c(S(=O)(=O)c3cccc4ccccc34)n[nH]c12)C1CCCNC1 (stereo unspecified) | 9.8 nM | 48 nM | > 0.2 | – |
| O=S(=O)(c1cccc2ccccc12)c1n[nH]c2cccc(NC3CCNCC3)c12 | 2.8 nM | 56 nM | > 0.2 | – |
| CCN(CC)CCC(=O)Nc1cccc2c(S(=O)(=O)c3cccc4ccccc34)n[nH]c12 | 27 nM | 137 nM | > 0.2 | – |
| O=C(CCN1CCCCC1)Nc1ccc2c(S(=O)(=O)c3cccc4ccccc34)n[nH]c2c1 | 12 nM | 90 nM | > 0.2 | – |
| O=S(=O)(c1cccc2ccccc12)c1n[nH]c2c(NC3CCNCC3)cccc12 | 30 nM | – | > 0.2 | – |
| O=S(=O)(c1cccc2ccccc12)c1n[nH]c2cc(NC3CCCNC3)ccc12 (stereo unspecified) | 57 nM | – | > 0.2 | – |
| CN(C)CCNC(=O)c1ccc2[nH]nc(S(=O)(=O)c3cccc4ccccc34)c2c1 | 2.9 nM | 103 nM | > 0.2 | – |
| NCCNc1ccc2c(S(=O)(=O)c3cccc4ccccc34)n[nH]c2c1 | 17 nM | 87 nM | > 0.2 | – |
